In ChEMBL document CHEMBL1681730, “17,20-lyase inhibitors. Part 4: design, synthesis and structure-activity relationships of naphthylmethylimidazole derivatives as novel 17,20-lyase inhibitors” (Bioorg Med Chem, 2011):

What was measured:
[1] = biological target: T1, Steroid 17-alpha-hydroxylase/17,20 lyase (Rattus norvegicus, UniProt P11715); experiment: Inhibition of 17,20 lyase activity in Sprague-Dawley rat testicular microsomes; design: species or system Testis
T1 sequence (P11715 whole entry): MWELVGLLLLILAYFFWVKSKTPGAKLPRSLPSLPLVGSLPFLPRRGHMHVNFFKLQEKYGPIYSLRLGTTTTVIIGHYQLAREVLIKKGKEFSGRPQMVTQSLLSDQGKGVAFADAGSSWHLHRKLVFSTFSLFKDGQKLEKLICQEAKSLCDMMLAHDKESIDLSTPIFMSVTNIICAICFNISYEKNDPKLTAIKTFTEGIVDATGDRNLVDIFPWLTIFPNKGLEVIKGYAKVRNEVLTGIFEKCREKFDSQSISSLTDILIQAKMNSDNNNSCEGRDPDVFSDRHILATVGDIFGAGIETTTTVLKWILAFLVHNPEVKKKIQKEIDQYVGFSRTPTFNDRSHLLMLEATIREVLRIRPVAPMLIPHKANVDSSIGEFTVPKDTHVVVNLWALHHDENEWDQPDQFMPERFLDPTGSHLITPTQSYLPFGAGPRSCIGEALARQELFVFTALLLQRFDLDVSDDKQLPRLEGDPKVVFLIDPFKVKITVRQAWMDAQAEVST
How it was run: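 Testicular microsomes from 13-week-old male SD rats (7 µg protein) in 75 mM phosphate buffer, pH 7.4, with 10 nM [1,2-3H]-17α-hydroxyprogesterone, 5 mM NADPH, and 1–1000 nM test compound (all final). Compounds were diluted in DMF and then in water. Incubation ran 15 min at 37 °C and was stopped with ethyl acetate. IC50 is the concentration that halves product formation.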

[2] = species on record: Homo sapiens; experiment: Ratio of IC50 for human CYP3A4 to IC50 for human 17,20-lyase
How it was run: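 Two assays. Human 17,20-lyase: recombinant P450c17 (0.5 pmol) with cytochrome b5 and NADPH-P450 reductase, 10 nM [1,2-3H]-17α-hydroxypregnenolone, 5 mM NADPH, 1 mM MgCl2, pH 7.4 phosphate, 1–1000 nM compound, 15 min at 37 °C. DHEA separated by TLC, IC50 calculated. CYP3A4: recombinant enzyme, 100 μM testosterone, NADPH-regenerating system, 30 min at 37 °C, 6-hydroxytestosterone measured by HPLC.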

[3] = biological target: Cytochrome P450 3A4 (Homo sapiens, UniProt P08684); experiment: Inhibition of human CYP3A4; format: ADME
Cytochrome P450 3A4, sequence (P08684 whole entry): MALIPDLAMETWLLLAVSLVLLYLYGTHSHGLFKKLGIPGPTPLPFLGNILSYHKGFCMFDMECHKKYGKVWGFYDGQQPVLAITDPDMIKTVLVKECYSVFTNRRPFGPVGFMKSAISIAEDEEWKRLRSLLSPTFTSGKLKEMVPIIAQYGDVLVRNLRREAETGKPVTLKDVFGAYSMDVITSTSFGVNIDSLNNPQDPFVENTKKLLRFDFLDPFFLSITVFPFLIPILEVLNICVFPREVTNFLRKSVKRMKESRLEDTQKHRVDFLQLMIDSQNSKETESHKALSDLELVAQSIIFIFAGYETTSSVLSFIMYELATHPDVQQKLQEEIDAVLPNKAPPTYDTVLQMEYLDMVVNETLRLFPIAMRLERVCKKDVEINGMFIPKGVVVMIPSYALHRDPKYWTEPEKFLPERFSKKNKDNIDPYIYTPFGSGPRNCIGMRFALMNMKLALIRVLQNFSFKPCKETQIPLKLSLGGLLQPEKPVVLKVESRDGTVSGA

[4] = biological target: T2, Steroid 17-alpha-hydroxylase/17,20 lyase (Homo sapiens, UniProt P05093); experiment: Inhibition of 17,20 lyase activity in human
T2 sequence (P05093 whole entry): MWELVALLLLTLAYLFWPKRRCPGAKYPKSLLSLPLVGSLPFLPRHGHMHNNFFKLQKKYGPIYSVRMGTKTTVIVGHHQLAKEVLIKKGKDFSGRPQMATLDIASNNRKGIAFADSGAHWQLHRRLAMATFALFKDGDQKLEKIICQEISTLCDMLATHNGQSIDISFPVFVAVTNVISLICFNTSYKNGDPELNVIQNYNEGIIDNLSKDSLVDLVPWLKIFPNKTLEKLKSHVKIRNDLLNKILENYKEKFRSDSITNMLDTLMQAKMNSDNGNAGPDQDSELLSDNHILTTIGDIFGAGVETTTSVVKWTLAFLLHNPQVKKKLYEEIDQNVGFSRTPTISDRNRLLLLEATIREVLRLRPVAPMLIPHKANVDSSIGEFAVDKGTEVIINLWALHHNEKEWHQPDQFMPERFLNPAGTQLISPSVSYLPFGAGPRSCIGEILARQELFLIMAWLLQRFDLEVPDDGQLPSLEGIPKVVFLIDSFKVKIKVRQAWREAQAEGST
How it was run: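 Recombinant P450c17 (0.5 pmol) with cytochrome b5 (0.5 pmol) and NADPH-P450 reductase (20.8 ng) in 75 mM phosphate pH 7.4 with 1 mM MgCl2. Substrate 10 nM [1,2-3H]-17α-hydroxypregnenolone, 5 mM NADPH, compound 1–1000 nM. Incubated 15 min at 37 °C, ethyl acetate extraction, DHEA separated from substrate by silica TLC (cyclohexane–ethyl acetate 3:2). IC50 taken as 50% reduction in product.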

[5] = test system: Cynomolgus monkey; experiment: Antiandrogenic activity in cynomolgus monkey assessed as reduction serum testosterone level at 1 mg/kg, po at 4 hrs (reference value: 89.1 +/- 15.6%); format: functional, Macaca fascicularis; design: scale not given: the % may be the effect or the level left
[6] = test system: Cynomolgus monkey; experiment: Antiandrogenic activity in cynomolgus monkey assessed as reduction serum testosterone level at 1 mg/kg, po at 8 hrs (reference value: 68.5 +/- 27.3%); format: functional, Macaca fascicularis; design: scale not given: the % may be the effect or the level left
[7] = test system: Cynomolgus monkey; experiment: Antiandrogenic activity in cynomolgus monkey assessed as reduction serum DHEA level at 1 mg/kg, po at 4 hrs (reference value: 105.7 +/- 4.2%); format: functional, Macaca fascicularis; design: scale not given: the % may be the effect or the level left
How it was run: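 Adult male cynomolgus monkeys (23 ± 2 °C, 12:12 h light/dark) given a single oral 1 mg/kg dose as a suspension in 0.5% methylcellulose. Serum collected just before dosing and at 4 and 8 h, stored at −30 °C, and assayed by RIA. Values expressed as % of the 0 h level, mean ± SD, n = 3. Dunnett test against vehicle.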

[8] = test system: Cynomolgus monkey; experiment: Antiandrogenic activity in cynomolgus monkey assessed as reduction serum DHEA level at 1 mg/kg, po at 8 hrs (reference value: 38.5 +/- 18.4%); format: functional, Macaca fascicularis; design: scale not given: the % may be the effect or the level left
[9] = biological target: T3, Cytochrome P450c11B3 (Rattus norvegicus, UniProt Q64546); experiment: Inhibition of 11-hydroxylase activity in Sprague-Dawley rat adrenal gland; format: tissue-based
T3 sequence (Q64546 whole entry): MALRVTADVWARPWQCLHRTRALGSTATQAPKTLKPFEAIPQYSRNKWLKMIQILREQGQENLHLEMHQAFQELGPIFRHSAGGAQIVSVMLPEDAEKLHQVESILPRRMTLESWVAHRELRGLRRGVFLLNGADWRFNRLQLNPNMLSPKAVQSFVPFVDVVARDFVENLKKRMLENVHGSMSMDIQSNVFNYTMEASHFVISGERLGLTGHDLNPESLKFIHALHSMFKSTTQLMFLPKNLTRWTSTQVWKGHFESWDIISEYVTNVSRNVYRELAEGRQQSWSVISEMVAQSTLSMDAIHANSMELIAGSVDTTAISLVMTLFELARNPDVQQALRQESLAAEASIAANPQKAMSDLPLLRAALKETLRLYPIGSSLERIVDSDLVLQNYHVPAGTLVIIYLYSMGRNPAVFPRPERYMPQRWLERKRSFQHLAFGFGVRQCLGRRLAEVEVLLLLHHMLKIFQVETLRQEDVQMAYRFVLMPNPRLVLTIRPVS
How it was run: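 Mitochondrial fraction from SD rat adrenal glands, 4 µg protein, in 200 mM mannitol, 4.5 mM HEPES, 2.3 mM K phosphate pH 7.4, 0.1 mM EDTA, 0.03% BSA, 4.5 mM NADPH, 11 mM CaCl2. Substrate 10 nM [1,2-3H]-11-deoxycortisol. Test compound 1–1000 nM, diluted in DMF. Incubated 30 min at 37 °C, stopped with ethyl acetate. Final concentrations.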

Structure (SMILES): COc1ccc2cc([C@](O)(c3c[nH]cn3)C(C)C)ccc2c1
- IC50 [1]: 21 nM
- Ratio IC50 [2]: < 36
- IC50 [3]: < 1 µM
- IC50 [4]: 28 nM

Structure (SMILES): CC(C)[C@](O)(c1ccc2c3c(ccc2c1)C(=O)N(C)C3)c1c[nH]cn1
- Activity [5]: 13.2%
- Ratio IC50 [2]: > 1000
- Activity [6]: 9.8%
- Activity [7]: 16.8%
- Activity [8]: 7.7%

Structure (SMILES): CC(C)[C@@](O)(c1ccc2c3c(ccc2c1)C(=O)N(C)C3)c1cnc[nH]1
- IC50 [1]: 110 nM
- IC50 [3]: > 10 µM
- IC50 [4]: 270 nM
- IC50 [9]: > 1000 nM

Structure (SMILES): CC(=O)c1ccc2cc(C(O)(c3c[nH]cn3)C(C)C)ccc2c1 (racemic)
- IC50 [1]: 14 nM
- Ratio IC50 [2]: 50
- IC50 [3]: 1.4 µM
- IC50 [4]: 28 nM

Structure (SMILES): CC(=O)Nc1ccc2cc(C(O)(c3c[nH]cn3)C(C)C)ccc2c1 (racemic)
- IC50 [1]: 29 nM
- Ratio IC50 [2]: < 26
- IC50 [3]: < 1 µM
- IC50 [4]: 39 nM

Structure (SMILES): CNC(=O)Nc1ccc2cc(C(O)(c3c[nH]cn3)C(C)C)ccc2c1 (racemic)
- IC50 [1]: 11 nM
- Ratio IC50 [2]: < 28
- IC50 [3]: < 1 µM
- IC50 [4]: 36 nM

Structure (SMILES): COC(=O)c1ccc2cc(C(O)(c3c[nH]cn3)C(C)C)ccc2c1 (racemic)
- IC50 [1]: 43 nM
- Ratio IC50 [2]: 58
- IC50 [3]: 1.4 µM
- IC50 [4]: 24 nM

Structure (SMILES): CC(C)C(O)(c1ccc2cc(C(N)=O)ccc2c1)c1c[nH]cn1 (racemic)
- IC50 [1]: < 10 nM
- IC50 [3]: 3.7 µM
- IC50 [4]: 30 nM

Structure (SMILES): CNC(=O)c1ccc2cc(C(O)(c3c[nH]cn3)C(C)C)ccc2c1 (racemic)
- IC50 [1]: 6 nM
- Ratio IC50 [2]: 225
- IC50 [3]: 3.6 µM
- IC50 [4]: 16 nM

Structure (SMILES): CCNC(=O)c1ccc2cc(C(O)(c3c[nH]cn3)C(C)C)ccc2c1 (racemic)
- IC50 [1]: 11 nM
- IC50 [3]: 5.7 µM
- IC50 [4]: 46 nM

Structure (SMILES): CCCNC(=O)c1ccc2cc(C(O)(c3cnc[nH]3)C(C)C)ccc2c1 (racemic)
- IC50 [1]: 13 nM
- IC50 [3]: 3.4 µM
- IC50 [4]: 38 nM

Structure (SMILES): CC(C)NC(=O)c1ccc2cc(C(O)(c3c[nH]cn3)C(C)C)ccc2c1 (racemic)
- IC50 [1]: 12 nM
- IC50 [3]: 9.3 µM
- IC50 [4]: 75 nM

Structure (SMILES): CNC(=O)c1ccc2cc(C(O)(c3cnc[nH]3)C(C)C)ccc2c1Cl (racemic)
- IC50 [1]: 91 nM
- IC50 [3]: > 10 µM
- IC50 [4]: 200 nM

Structure (SMILES): CNC(=O)c1ccc2cc(C(O)(c3c[nH]cn3)C(C)C)ccc2c1C (racemic)
- IC50 [1]: 200 nM
- IC50 [3]: > 10 µM
- IC50 [4]: 160 nM

Structure (SMILES): CNC(=O)c1cc2ccc(C(O)(c3c[nH]cn3)C(C)C)cc2cc1C (racemic)
- IC50 [1]: 12 nM
- IC50 [3]: 3.6 µM
- IC50 [4]: 39 nM

Structure (SMILES): CC(C)C(O)(c1ccc2c3c(ccc2c1)C(=O)NC3)c1c[nH]cn1 (racemic)
- IC50 [3]: 6.7 µM
- IC50 [4]: 18 nM

Structure (SMILES): CC(C)C(O)(c1ccc2c3c(ccc2c1)C(=O)N(C)C3)c1c[nH]cn1 (racemic)
- IC50 [4]: 22 nM

Structure (SMILES): CC(C)C(O)(c1ccc2cc3c(cc2c1)CNC3=O)c1c[nH]cn1 (racemic)
- IC50 [4]: 36 nM

Structure (SMILES): CC(C)C(O)(c1ccc2cc3c(cc2c1)CN(C)C3=O)c1c[nH]cn1 (racemic)
- IC50 [1]: 70 nM
- IC50 [3]: 5.4 µM
- IC50 [4]: 19 nM

Structure (SMILES): CC(C)C(O)(c1ccc2c3c(ccc2c1)C(=O)NC3)c1c[nH]cn1 (single isomer, unassigned; (-))
- IC50 [3]: > 10 µM
- IC50 [4]: 15 nM
- IC50 [9]: 13 nM

Structure (SMILES): CC(C)C(O)(c1ccc2c3c(ccc2c1)C(=O)NC3)c1c[nH]cn1 (stereo in doubt; (+)-27a)
- IC50 [1]: 180 nM
- IC50 [3]: 7.4 µM
- IC50 [4]: 60 nM
- IC50 [9]: 220 nM
